Measurements: ChEMBL document CHEMBL4477207, “Discovery of Novel 3-Quinoline Carboxamides as Potent, Selective, and Orally Bioavailable Inhibitors of Ataxia Telangiectasia Mutated (ATM) Kinase” (J Med Chem, 2016)
Converted amounts (≈) assume the structure as drawn. The source made the active and inactive calls. No cut-off for these calls is given here.

Columns and labels:
[1] = biological target: Serine/threonine-protein kinase ATR (Homo sapiens, UniProt Q13535); experiment: Inhibition of ATR in human HT-29 cells assessed as reduction in Chk1 phosphorylation at Ser-345 residue after 60 mins in presence of 4-nitroquinoline-1-oxide by Hoechst 33258 staining based plate reader analysis; type: cell-based
in vitro [2] = settings: rat, hepatocytes
in vitro [3] = settings: human, hepatocytes
[4] = biological target: T1, Serine-protein kinase ATM (Homo sapiens, UniProt Q13315); experiment: Inhibition of ATM phosphorylation at Ser-1981 residue in human HT-29 cells incubated for 1 hr followed by X-ray irradiation by Hoechst staining based fluorescence plate reader analysis; type: cell-based
[5] = biological target: Glycogen synthase kinase-3 beta (Homo sapiens, UniProt P49841); experiment: Inhibition of GSK3beta (unknown origin)
[6] = biological target: Voltage-gated inwardly rectifying potassium channel KCNH2 (Homo sapiens, UniProt Q12809)
[7] = biological target: Vascular endothelial growth factor receptor 2 (Homo sapiens, UniProt P35968); experiment: Inhibition of KDR (unknown origin)
physchem = settings: octanol/buffer, pH 7.4
[8] = Cmax in nude mouse at 50 mg/kg, po; type: ADME, organism-based; parameters: dose 50 mg/kg, route oral; settings: in vivo
Summary of the method: (§1)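 Nude mice, single oral dose of 50 mg/kg. Vehicle was either a propylene glycol aqueous solution or 10% DMSO:90% captisol solution.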

Mus musculus = experiment: Time duration during which free plasma concentration stays above in-vitro ATM IC50 level in nude mouse at 50 mg/kg, po; type: ADME, organism-based; settings: in vivo; summary of the method: as §1
[9] = Clearance in Han Wistar rat at 2 mg/kg, iv or 5 mg/kg, po; type: ADME, organism-based; settings: in vivo
[10] = Thermodynamic solubility of the compound in 0.1M aqueous phosphate buffer at pH 7.4 after 24 hrs by LC-UV analysis; type: physicochemical; settings: read-out: Therm_solubility
Summary of the method: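 Solid samples equilibrated in 0.1 M aqueous phosphate buffer, pH 7.4, for 24 h at 25 °C.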

[11] = Intrinsic clearance in mouse hepatocytes assessed per million cells; type: ADME, cell-based, Hepatocyte; settings: read-out: CLH
Summary of the method: (§2)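 Intrinsic clearance measured in hepatocytes of each species, reported as µL/min/10⁶ cells.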

[12] = Volume of distribution at steady state in Han Wistar rat at 2 mg/kg, iv or 5 mg/kg, po; type: ADME, organism-based; settings: in vivo, read-out: Vdss
[13] = AUC (0 to 24 hrs) in nude mouse at 50 mg/kg, po; type: ADME, organism-based; parameters: dose 50 mg/kg, time < 24 hr, route oral; settings: in vivo; summary of the method: as §1
[14] = Clearance in dog at 1.7 mg/kg, iv or 4.2 mg/kg, po; type: ADME, organism-based, Canis lupus familiaris; settings: in vivo
[15] = Oral bioavailability in Han Wistar rat at 5 mg/kg; type: ADME, organism-based; settings: in vivo
[16] = Volume of distribution at steady state in dog at 1.7 mg/kg, iv or 4.2 mg/kg, po; type: ADME, organism-based, Canis lupus familiaris; settings: in vivo, read-out: Vdss
[17] = Oral bioavailability in dog at 4.2 mg/kg; type: ADME, organism-based, Canis lupus familiaris; settings: in vivo
[18] = Intrinsic clearance in human hepatocytes assessed per million cells; type: ADME, cell-based, Hepatocyte; settings: read-out: CLH; summary of the method: as §2
[19] = Intrinsic clearance in dog hepatocytes assessed per million cells; type: ADME, cell-based, Canis lupus familiaris, Hepatocyte; settings: read-out: CLH; summary of the method: as §2
[20] = Intrinsic clearance in rat hepatocytes assessed per million cells; type: ADME, cell-based, Hepatocyte; settings: read-out: CLH; summary of the method: as §2
[21] = biological target: Phosphatidylinositol 4,5-bisphosphate 3-kinase catalytic subunit alpha isoform (Homo sapiens, UniProt P42336); experiment: Inhibition of human recombinant PI3Kalpha using PIP2/ATP as substrate incubated for 20 mins followed by substrate addition by Kinase Glo reagent based luminescence assay
[22] = biological target: Phosphatidylinositol 4,5-bisphosphate 3-kinase catalytic subunit gamma isoform (Homo sapiens, UniProt P48736); experiment: Inhibition of human recombinant PI3Kgamma using PIP2/ATP as substrate incubated for 20 mins followed by substrate addition by Kinase Glo reagent based luminescence assay
[23] = biological target: DNA-dependent protein kinase catalytic subunit (Homo sapiens, UniProt P78527); experiment: Inhibition of DNAPK (unknown origin) using p53-based peptide substrate preincubated for 5 min prior to ATP addition
[24] = biological target: T1, Serine-protein kinase ATM; experiment: Inhibition of ATM (unknown origin) using p53 as substrate incubated for 30 mins followed by substrate addition measured after 2 hrs in presence of ATP by HTRF method
[25] = biological target: Phosphatidylinositol 4,5-bisphosphate 3-kinase catalytic subunit beta isoform (Homo sapiens, UniProt P42338); experiment: Inhibition of human recombinant PI3Kbeta using PIP2/ATP as substrate incubated for 20 mins followed by substrate addition by Kinase Glo reagent based luminescence assay
[26] = biological target: Serine/threonine-protein kinase mTOR (Homo sapiens, UniProt P42345); experiment: Inhibition of C-terminal FLAG-tagged recombinant mTOR (1362 to 2549 residues) (unknown origin) using Biotin-Ahx-Lys-Lys-Ala-Asn-Gln-Val-Phe-Leu-Gly-Phe-Thr-Tyr-Val-Ala-Pro-Ser-Val-Leu-Glu-Ser-Val-Lys-Glu-NH2 as substrate after 90 mins by AlphaScreen assay
[27] = biological target: T1, Serine-protein kinase ATM; experiment: Inhibition of ATM in human HT-29 cells assessed as reduction in ATM phosphorylation at Ser-1981 residue up to 30 uM incubated for 1 hr followed by X-ray irradiation by Hoeschst staining based plate reader analysis; type: cell-based
Homo sapiens [28] = organism: Homo sapiens; experiment: Selectivity ratio of IC50 for ATR in human HT-29 cells to IC50 for ATM in human HT-29 cells; type: cell-based
Homo sapiens [29] = organism: Homo sapiens; experiment: Selectivity ratio of IC50 for human recombinant PI3Kalpha to IC50 for ATM (unknown origin)
Summary of the method: (§3)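 Enzymatic selectivity calculated as the off-target enzyme IC50 over the ATM enzyme IC50. IC50s in µM, taken as means of at least 3 (ATM) or 2 (other enzymes) independent measurements.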

Homo sapiens [30] = organism: Homo sapiens; experiment: Selectivity ratio of IC50 for DNAPK (unknown origin) to IC50 for ATM (unknown origin); summary of the method: as §3
Homo sapiens [31] = organism: Homo sapiens; experiment: Selectivity ratio of IC50 for human recombinant PI3Kbeta to IC50 for ATM (unknown origin); summary of the method: as §3
Homo sapiens [32] = organism: Homo sapiens; experiment: Selectivity ratio of IC50 for C-terminal FLAG-tagged recombinant mTOR (1362 to 2549 residues) (unknown origin) to IC50 for ATM (unknown origin); summary of the method: as §3
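Throughout, for logD: determined by the shake flask method.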

Sequence of Phosphatidylinositol 4,5-bisphosphate 3-kinase catalytic subunit alpha isoform (P42336 whole entry, canonical isoform): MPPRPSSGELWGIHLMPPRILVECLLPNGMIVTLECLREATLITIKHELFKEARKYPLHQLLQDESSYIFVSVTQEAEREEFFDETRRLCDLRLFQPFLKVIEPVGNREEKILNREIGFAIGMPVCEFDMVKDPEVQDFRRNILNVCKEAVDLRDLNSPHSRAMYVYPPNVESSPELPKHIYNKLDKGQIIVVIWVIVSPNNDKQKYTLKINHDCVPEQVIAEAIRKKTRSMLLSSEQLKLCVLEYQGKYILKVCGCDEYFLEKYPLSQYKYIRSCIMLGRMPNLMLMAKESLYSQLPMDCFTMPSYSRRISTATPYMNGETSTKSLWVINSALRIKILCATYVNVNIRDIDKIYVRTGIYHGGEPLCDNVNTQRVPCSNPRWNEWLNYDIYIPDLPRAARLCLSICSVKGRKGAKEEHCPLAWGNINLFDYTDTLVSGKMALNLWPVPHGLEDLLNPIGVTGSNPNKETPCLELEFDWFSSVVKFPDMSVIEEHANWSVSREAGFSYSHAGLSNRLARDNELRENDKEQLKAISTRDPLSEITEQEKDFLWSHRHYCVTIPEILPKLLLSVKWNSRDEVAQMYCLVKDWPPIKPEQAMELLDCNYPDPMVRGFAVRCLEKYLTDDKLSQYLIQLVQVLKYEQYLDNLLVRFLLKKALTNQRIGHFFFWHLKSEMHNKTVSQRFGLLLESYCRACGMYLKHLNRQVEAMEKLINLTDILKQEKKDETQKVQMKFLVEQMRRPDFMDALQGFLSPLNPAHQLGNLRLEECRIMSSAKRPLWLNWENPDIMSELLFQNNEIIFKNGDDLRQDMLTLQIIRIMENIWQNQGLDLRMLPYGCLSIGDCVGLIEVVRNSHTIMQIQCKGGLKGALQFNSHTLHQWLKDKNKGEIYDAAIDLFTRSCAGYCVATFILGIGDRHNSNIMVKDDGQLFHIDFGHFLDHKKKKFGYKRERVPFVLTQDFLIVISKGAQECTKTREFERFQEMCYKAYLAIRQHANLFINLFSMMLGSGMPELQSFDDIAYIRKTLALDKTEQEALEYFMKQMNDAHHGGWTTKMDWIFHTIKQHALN
Sequence of Voltage-gated inwardly rectifying potassium channel KCNH2 (Q12809 whole entry): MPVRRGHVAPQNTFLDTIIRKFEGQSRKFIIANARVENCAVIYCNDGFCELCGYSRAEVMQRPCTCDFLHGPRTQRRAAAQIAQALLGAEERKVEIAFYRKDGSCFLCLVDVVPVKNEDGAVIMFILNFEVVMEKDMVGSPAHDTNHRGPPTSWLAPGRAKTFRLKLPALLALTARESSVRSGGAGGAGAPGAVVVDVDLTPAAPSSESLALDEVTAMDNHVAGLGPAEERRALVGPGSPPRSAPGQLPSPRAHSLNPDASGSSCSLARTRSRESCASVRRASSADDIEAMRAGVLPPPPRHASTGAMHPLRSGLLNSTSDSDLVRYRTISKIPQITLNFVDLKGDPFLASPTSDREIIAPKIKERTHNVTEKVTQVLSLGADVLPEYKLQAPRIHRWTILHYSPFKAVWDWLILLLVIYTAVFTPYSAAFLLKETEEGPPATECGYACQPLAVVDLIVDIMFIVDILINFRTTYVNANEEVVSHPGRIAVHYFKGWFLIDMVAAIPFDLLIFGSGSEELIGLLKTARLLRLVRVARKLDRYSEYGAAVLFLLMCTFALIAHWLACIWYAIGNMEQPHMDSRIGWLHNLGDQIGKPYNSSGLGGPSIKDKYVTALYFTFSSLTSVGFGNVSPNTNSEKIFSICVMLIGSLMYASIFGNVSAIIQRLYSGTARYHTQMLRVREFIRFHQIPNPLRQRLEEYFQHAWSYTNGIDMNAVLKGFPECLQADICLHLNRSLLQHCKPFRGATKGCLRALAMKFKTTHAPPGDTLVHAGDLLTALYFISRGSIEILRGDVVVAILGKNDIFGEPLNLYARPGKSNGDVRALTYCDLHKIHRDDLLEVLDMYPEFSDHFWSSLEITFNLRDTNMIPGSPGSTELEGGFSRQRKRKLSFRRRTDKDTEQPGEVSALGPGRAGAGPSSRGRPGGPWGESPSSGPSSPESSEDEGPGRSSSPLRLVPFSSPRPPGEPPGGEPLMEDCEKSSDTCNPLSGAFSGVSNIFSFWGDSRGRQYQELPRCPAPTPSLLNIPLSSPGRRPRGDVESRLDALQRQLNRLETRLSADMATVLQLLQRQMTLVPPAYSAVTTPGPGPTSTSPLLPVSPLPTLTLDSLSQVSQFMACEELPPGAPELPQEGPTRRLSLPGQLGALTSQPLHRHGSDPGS
Sequence of Phosphatidylinositol 4,5-bisphosphate 3-kinase catalytic subunit gamma isoform (P48736 whole entry, canonical isoform): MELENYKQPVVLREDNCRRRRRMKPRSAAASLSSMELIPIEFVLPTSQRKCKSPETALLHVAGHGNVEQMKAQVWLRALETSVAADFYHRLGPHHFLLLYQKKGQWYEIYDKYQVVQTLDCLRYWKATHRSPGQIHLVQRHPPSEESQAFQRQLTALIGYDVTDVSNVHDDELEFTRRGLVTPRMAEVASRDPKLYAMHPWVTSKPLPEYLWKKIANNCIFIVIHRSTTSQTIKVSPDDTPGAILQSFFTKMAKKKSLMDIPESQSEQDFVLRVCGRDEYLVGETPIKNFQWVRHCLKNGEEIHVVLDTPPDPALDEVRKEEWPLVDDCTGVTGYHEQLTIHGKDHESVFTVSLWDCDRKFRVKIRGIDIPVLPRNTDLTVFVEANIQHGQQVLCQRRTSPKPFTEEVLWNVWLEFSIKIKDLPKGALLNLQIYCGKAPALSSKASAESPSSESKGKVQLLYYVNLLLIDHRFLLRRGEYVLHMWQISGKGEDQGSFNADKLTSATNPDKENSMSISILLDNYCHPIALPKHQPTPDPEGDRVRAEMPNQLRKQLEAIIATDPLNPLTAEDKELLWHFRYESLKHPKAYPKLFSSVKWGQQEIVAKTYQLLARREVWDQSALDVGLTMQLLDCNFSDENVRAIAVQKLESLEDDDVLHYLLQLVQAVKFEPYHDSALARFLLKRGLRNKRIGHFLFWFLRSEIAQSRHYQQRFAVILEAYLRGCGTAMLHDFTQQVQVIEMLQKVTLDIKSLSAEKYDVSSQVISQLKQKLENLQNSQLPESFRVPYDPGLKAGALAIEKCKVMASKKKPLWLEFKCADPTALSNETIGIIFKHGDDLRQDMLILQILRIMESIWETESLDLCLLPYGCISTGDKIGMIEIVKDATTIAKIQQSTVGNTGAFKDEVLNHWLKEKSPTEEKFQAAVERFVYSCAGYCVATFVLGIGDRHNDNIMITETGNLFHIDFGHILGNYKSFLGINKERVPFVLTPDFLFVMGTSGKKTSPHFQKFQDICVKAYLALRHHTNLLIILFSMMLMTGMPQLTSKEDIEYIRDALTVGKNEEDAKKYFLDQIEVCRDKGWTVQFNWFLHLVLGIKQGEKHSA
Sequence of Phosphatidylinositol 4,5-bisphosphate 3-kinase catalytic subunit beta isoform (P42338 whole entry, the tested form may be a part, canonical isoform): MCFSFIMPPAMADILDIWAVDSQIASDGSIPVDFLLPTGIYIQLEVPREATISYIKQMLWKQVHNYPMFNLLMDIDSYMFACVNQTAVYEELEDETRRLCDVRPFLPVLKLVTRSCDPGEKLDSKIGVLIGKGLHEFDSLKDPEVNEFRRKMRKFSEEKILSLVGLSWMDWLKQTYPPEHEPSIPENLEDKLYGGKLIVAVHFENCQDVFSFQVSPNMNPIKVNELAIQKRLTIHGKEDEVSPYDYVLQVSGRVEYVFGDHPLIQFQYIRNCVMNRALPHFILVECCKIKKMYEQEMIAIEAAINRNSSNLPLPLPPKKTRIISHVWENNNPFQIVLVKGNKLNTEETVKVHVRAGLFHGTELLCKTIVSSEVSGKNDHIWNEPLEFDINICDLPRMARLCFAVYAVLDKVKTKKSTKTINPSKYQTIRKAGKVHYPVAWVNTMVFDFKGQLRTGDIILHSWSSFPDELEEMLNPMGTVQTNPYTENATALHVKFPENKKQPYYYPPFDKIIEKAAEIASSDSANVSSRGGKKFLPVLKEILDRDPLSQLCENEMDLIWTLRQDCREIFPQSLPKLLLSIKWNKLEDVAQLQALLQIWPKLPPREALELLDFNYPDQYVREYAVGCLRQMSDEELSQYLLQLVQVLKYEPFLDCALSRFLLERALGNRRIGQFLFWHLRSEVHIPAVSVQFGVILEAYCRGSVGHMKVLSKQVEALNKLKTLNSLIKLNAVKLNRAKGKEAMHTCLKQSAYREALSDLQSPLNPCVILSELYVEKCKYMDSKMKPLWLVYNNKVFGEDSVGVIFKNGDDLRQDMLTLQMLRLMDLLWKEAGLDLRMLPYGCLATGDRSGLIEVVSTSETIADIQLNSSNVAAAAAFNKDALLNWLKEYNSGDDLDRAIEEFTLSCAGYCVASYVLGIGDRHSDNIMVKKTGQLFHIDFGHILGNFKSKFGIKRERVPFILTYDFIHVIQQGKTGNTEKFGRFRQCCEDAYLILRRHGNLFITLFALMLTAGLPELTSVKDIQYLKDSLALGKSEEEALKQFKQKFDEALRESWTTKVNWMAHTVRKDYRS
Sequence of Glycogen synthase kinase-3 beta (P49841 whole entry): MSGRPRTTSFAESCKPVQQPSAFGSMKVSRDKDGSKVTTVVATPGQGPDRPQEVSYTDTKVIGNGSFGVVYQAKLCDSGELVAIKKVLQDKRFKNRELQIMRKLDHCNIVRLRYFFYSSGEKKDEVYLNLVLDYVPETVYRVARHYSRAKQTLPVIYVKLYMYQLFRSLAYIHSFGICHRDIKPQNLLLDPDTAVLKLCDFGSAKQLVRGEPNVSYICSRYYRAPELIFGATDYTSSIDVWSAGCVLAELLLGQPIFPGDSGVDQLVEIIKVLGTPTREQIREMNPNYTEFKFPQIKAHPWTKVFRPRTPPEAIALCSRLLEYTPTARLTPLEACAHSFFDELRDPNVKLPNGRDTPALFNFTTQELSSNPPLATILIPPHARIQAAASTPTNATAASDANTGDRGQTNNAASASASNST

Row | Structure (SMILES) | IC50 [1] | hepatocyte CLint at 1.5 h (in vitro [2]) | hepatocyte CLint at 1.5 h (in vitro [3]) | IC50 [4] | IC50 [6] | logD (physchem) | further results
1 | CCC(CC)CNc1c(C(N)=O)cnc2ccc(-c3ccc(COC)nc3)cc12 | > 30000 nM | 110 µL/min/1e6 cells | < 6.8 µL/min/1e6 cells | 45 nM | 2500 nM | > 4.3 | IC50 [5]: > 100000 nM; IC50 [7]: 82000 nM
2 | COCc1ccc(-c2ccc3ncc(C(N)=O)c(N[C@@H](C)C4CCOCC4)c3c2)cn1 |  | < 5.3 µL/min/1e6 cells | < 2.6 µL/min/1e6 cells |  |  | 2.5 | Cmax [8]: 6 µM; Time (Mus musculus): 10 h; clearance [9]: 18 mL/min/kg; solubility thermodynamic at 24 h [10]: 590 µM (≈ 248 µg/mL); hepatocyte CLint [11]: 18 µL/min/1e6 cells; Vd [12]: 1.1 L/kg; AUC(0-t) at 24 h [13]: 40 µM·h; clearance [14]: 50 mL/min/kg; bioavailability [15]: 46%; Vd [16]: 2.6 L/kg; bioavailability [17]: 31%; hepatocyte CLint [18]: < 2.6 µL/min/1e6 cells; hepatocyte CLint [19]: 11 µL/min/1e6 cells; hepatocyte CLint [20]: < 5.3 µL/min/1e6 cells
3 | C[C@@H](Nc1c(C(N)=O)cnc2ccc(C#N)cc12)c1ccc(Cl)cc1 | 4700 nM | 41 µL/min/1e6 cells | 10 µL/min/1e6 cells | 14400 nM |  | 3.5 | IC50 [21]: 36 nM; IC50 [22]: 204 nM; IC50 [23]: 109 nM; IC50 [24]: 49 nM; IC50 [25]: 139 nM; IC50 [26]: 846 nM
4 | COc1cc2ncnc(-n3nc(-c4ccccn4)nc3N)c2cc1OC | > 30000 nM | 89 µL/min/1e6 cells | 4.5 µL/min/1e6 cells |  |  | 2.6 | IC50 [21]: 1490 nM; IC50 [22]: > 1000 nM; IC50 [23]: 879 nM; IC50 [25]: 5440 nM; IC50 [26]: 4590 nM
5 | NC(=O)c1cnc2cc(Cl)c(-c3cccnc3)cc2c1NC1CCOCC1 | > 30000 nM | 15 µL/min/1e6 cells | 4.3 µL/min/1e6 cells | 3250 nM | 1200 nM | 2.7 | 
6 | CCC(CC)CNc1c(C(N)=O)cnc2ccc(-c3ccc(CO)nc3)cc12 | > 13000 nM | > 300 µL/min/1e6 cells | 150 µL/min/1e6 cells | 87 nM | 3100 nM | 3.7 | 
7 | NC(=O)c1cnc2ccc(-c3cccnc3)cc2c1SC1CCCC1 | > 23000 nM | 120 µL/min/1e6 cells | 18 µL/min/1e6 cells | 9700 nM | 5100 nM | 3.2 | 
8 | CCC(CC)COc1c(C(N)=O)cnc2ccc(-c3cccnc3)cc12 | > 30000 nM | 260 µL/min/1e6 cells | 42 µL/min/1e6 cells | > 30000 nM | 2100 nM | > 4.3 | inhibition [27]: inactive
9 | C[C@H](Nc1c(C(N)=O)cnc2ccc(-c3cccnc3)cc12)C1CCOCC1 | > 14000 nM | 38 µL/min/1e6 cells | 14 µL/min/1e6 cells | 168 nM | 3600 nM | 2.5 | 
10 | CCC(CC)CNc1c(C(N)=O)cnc2ccc(C#N)cc12 | 4400 nM | 74 µL/min/1e6 cells | 12 µL/min/1e6 cells | 820 nM | 2300 nM |  | IC50 [21]: 247 nM; Ratio IC50 (Homo sapiens [28]): < 10; Ratio IC50 (Homo sapiens [29]): > 10; IC50 [22]: > 1000 nM; IC50 [23]: 98 nM; IC50 [24]: 8 nM; solubility thermodynamic at 24 h [10]: 19 µM (≈ 5.63 µg/mL); IC50 [5]: 550 nM; IC50 [7]: 8100 nM; IC50 [25]: 5740 nM; Ratio IC50 (Homo sapiens [30]): > 10; IC50 [26]: 3450 nM; Ratio IC50 (Homo sapiens [31]): > 400; Ratio IC50 (Homo sapiens [32]): > 400
11 | CCC(CC)CNc1c(C(N)=O)cnc2ccc(-c3ccc(COC)cc3)cc12 | > 30000 nM | 76 µL/min/1e6 cells | 21 µL/min/1e6 cells | 373 nM | 18000 nM | 4.1 | 
